Reference: paper PMC5858514 (Theranostics, 2018)

Assays:
MDA-MB-231 cells = test: Apoptosis study, Annexin V-FITC/PI flow cytometry; type: cell-based, human; conditions: MDA-MB-231, 24 h
How it was run: (§1)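 Annexin V-FITC/PI apoptosis assay. Media: MDA-MB-231 in L-15, OVCAR3 in DMEM, U87MG in MEM; all with 10% FBS, 37 °C, 5% CO2. Cells in 6-well plates got 200 μL of 1 mg/mL test compound for 24 h, then two PBS (pH 7.4) washes. Binding buffer, propidium iodide and Annexin V-FITC were added before flow cytometry. Q2 was early apoptotic and Q4 late apoptotic; Q2+Q4 was taken as […].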

MDA-MB-231 tumor = test: In vivo antitumor activity; design: species or system mice; conditions: three i.v. injections every other day, 6 mg/kg PTX equivalent
How it was run: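 Female BALB/c nude mice were fed a folate-deficient diet for 6 days, then given MDA-MB-231 cells at the right axillary fossa. Treatment began at tumor volumes of 80–150 mm3, n = 5 per group, with a PBS (pH 7.4) control. Dosing was 6 mg/kg PTX equivalent by tail vein, three injections every other day. Tumor volume was measured every other day. Excised tumors were assayed for CD46 protein.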

[1] = Toxicity in the therapy study: body weight and histopathology; type: in vivo, mice
How it was run: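 Female nude mice bearing MDA-MB-231 tumors, n = 5 per group with a PBS (pH 7.4) control. They received 6 mg/kg PTX equivalent i.v. by tail vein, three doses every other day. Body weight was recorded every other day. Liver and kidneys were excised for pathology.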

[2] = test system: MDA-MB-231, OVCAR3, and U87MG cell lines; test: Cell viability MTT assay, three tumor cell lines stated together; type: cell-based, human; conditions: maximum / at the highest dose
How it was run: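 MTT viability assay. Cells at 5 × 10^3 per well, kept at 37 °C, 5% CO2 with 10% FBS: MDA-MB-231 in L-15, OVCAR3 and 293T in DMEM, U87MG in MEM. Test compound from 3 pM to 1.6 nM for 24 h, six replicates. MTT (5 mg/mL stock) added for 4 h, medium replaced with DMSO, absorbance read at 490 nm.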

U87MG cells = test: Apoptosis study, Annexin V-FITC/PI flow cytometry; type: cell-based, human; conditions: 24 h
How it was run: as §1

OVCAR3 cells = test: Apoptosis study, Annexin V-FITC/PI flow cytometry; type: cell-based, human; conditions: OVCAR3, 24 h
How it was run: as §1

CC(=O)O[C@H]1C(=O)[C@@]2(C)[C@H]([C@H](OC(=O)c3ccccc3)[C@]3(O)C[C@H](OC(=O)[C@H](O)[C@@H](NC(=O)c4ccccc4)c4ccccc4)C(C)=C1C3(C)C)[C@]1(OC(C)=O)CO[C@@H]1C[C@@H]2O [PTX, paclitaxel]
cells undergoing early apoptosis (Q2) (MDA-MB-231 cells): 33.8% | late apoptotic cells (Q4) (MDA-MB-231 cells): 1.3% | tumor volume inhibition (MDA-MB-231 tumor): 41.04% | histopathological examination (H&E) of liver and kidneys / major organs ([1]; after treatment, compared with control group): no distinct pathologic changes | body weight loss ([1]; day 21 post initial treatment, 6 mg/kg i.v. x3): 0.65 ± 0.02 g | change in body weight ([1]; over the study period, 6 mg/kg PTX equivalent i.v. x3): significant decrease | cell inhibition ratio [2]: 63% | cells undergoing early apoptosis (Q2) (U87MG cells): 29.8% | late apoptotic cells (Q4) (U87MG cells): 3.1% | cells undergoing early apoptosis (Q2) (OVCAR3 cells): 21.8% | late apoptotic cells (Q4) (OVCAR3 cells): 2.5%
